Here are results for three molecules from ChEMBL document CHEMBL1144570, “C6-(N,N-butyl-methyl-heptanamide) derivatives of estrone and estradiol as inhibitors of type 1 17beta-hydroxysteroid dehydrogenase: Chemical synthesis and biological evaluation” (2007).

Activity calls are given as the source filed them. No cut-off for these calls is given here.

The first assay has as its target T1, 17-beta-hydroxysteroid dehydrogenase type 1 (Homo sapiens) (UniProt P14061).
T1 sequence (whole entry): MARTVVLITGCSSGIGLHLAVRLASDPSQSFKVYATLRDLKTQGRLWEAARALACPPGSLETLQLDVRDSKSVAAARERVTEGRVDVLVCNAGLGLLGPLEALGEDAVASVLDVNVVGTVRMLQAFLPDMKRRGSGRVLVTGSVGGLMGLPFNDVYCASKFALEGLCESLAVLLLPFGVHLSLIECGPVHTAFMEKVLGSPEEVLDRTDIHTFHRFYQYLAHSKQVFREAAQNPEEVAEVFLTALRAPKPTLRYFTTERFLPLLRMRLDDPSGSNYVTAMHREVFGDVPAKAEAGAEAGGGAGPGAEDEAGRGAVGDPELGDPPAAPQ
The experiment in a line: Inhibition of 17beta-HSD1 over-expressed in intact T47D cells at 1 uM. Format: cell-based.
Settings: not given
An outline of the steps:
(§1)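 Intact T-47D cells, which express endogenous type 1 17β-HSD, were seeded at 3×10^4 cells/well in proliferation assay medium. After 48 h, [4-14C]-E1 (60 nM) and inhibitor in ethanol (0.5% v/v) were added in fresh medium for 24 h. Labelled E1 and E2 were extracted and quantified. Values are the mean of two experiments in triplicate, SD < ±5%.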
Regarding `CCCCN(C)C(=O)CCCCCC[C@H]1C[C@@H]2[C@H](CC[C@]3(C)[C@@H](O)CC[C@@H]23)c2ccc(O)cc21`, the inhibition came to 21%.
On the same count and under the same terms, the value for `CCCCN(C)C(=O)CCCCCC[C@@H]1C[C@@H]2[C@H](CC[C@]3(C)[C@@H](O)CC[C@@H]23)c2ccc(O)cc21` was 82%; that for `CCCCN(C)C(=O)CCCCCC[C@@H]1C[C@@H]2[C@H](CC[C@]3(C)C(=O)CC[C@@H]23)c2ccc(O)cc21` was 57%.

The next assay concerns the target T1, 17-beta-hydroxysteroid dehydrogenase type 1 (Homo sapiens). Nature of the assay: Inhibition of 17beta-HSD1 over-expressed in homogenated HEK293 cells at 0.1 uM. In kind it is cell-based.
Settings: not given
An outline of the steps: (§2)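 Homogenate of HEK-293 cells overexpressing type 1 17β-HSD. Reductive conversion of E1 (100 nM) to E2 with NADH cofactor. Percent inhibition from one run in triplicate, SD < ±5%.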
On to `CCCCN(C)C(=O)CCCCCC[C@H]1C[C@@H]2[C@H](CC[C@]3(C)[C@@H](O)CC[C@@H]23)c2ccc(O)cc21`, for which the inhibition turned out to be 9%.
Molecule `CCCCN(C)C(=O)CCCCCC[C@@H]1C[C@@H]2[C@H](CC[C@]3(C)[C@@H](O)CC[C@@H]23)c2ccc(O)cc21` displayed an inhibition of 15%.
Regarding `CCCCN(C)C(=O)CCCCCC[C@@H]1C[C@@H]2[C@H](CC[C@]3(C)C(=O)CC[C@@H]23)c2ccc(O)cc21`, the inhibition is 12%.

A further assay shares this target. The experiment in a line: Inhibition of 17beta-HSD1 over-expressed in intact HEK293 cells at 0.1 uM. In kind it is cell-based.
Settings: not given
The method in brief:
(§3)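 Transfected HEK-293 cells expressing type 1 17β-HSD were plated at 5000 cells/well. Inhibitors were added in ethanol and incubated 24 h. [4-14C]-E1 (60 nM) was then added for 15 min. Labelled E1 and E2 were extracted from the medium and quantified. Values are the mean of five experiments in quadruplicate, SD < ±8%.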
Molecule `CCCCN(C)C(=O)CCCCCC[C@H]1C[C@@H]2[C@H](CC[C@]3(C)[C@@H](O)CC[C@@H]23)c2ccc(O)cc21` gave an inhibition of 3%.
Still for that read-out and setting: next, `CCCCN(C)C(=O)CCCCCC[C@@H]1C[C@@H]2[C@H](CC[C@]3(C)[C@@H](O)CC[C@@H]23)c2ccc(O)cc21`: 11%; `CCCCN(C)C(=O)CCCCCC[C@@H]1C[C@@H]2[C@H](CC[C@]3(C)C(=O)CC[C@@H]23)c2ccc(O)cc21`: 8%.

The next assay addresses T2, 3-keto-steroid reductase/17-beta-hydroxysteroid dehydrogenase 7 (Homo sapiens) (UniProt P56937).
T2 sequence (whole entry): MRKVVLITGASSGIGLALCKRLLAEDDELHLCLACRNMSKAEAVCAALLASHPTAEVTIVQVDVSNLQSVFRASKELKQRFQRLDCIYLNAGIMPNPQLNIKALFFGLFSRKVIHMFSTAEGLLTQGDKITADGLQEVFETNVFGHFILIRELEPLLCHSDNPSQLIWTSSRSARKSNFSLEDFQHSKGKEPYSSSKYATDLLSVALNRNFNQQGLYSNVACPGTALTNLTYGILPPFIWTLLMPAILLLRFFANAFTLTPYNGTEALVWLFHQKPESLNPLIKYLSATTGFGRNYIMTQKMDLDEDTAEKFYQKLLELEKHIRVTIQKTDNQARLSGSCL
The experiment in a line: Inhibition of 17beta-HSD7 over-expressed in intact HEK293 cells at 1 uM. In kind it is cell-based.
Settings: not given
An outline of the steps: (§4)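 Intact transfected HEK-293 cells expressing type 7 17β-HSD. Inhibition of reductive conversion of E1 (60 nM) to E2. One run in triplicate, SD < ±5%.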
For `CCCCN(C)C(=O)CCCCCC[C@H]1C[C@@H]2[C@H](CC[C@]3(C)[C@@H](O)CC[C@@H]23)c2ccc(O)cc21`, the inhibition amounted to 11%.
Still for that read-out and setting: the value for `CCCCN(C)C(=O)CCCCCC[C@@H]1C[C@@H]2[C@H](CC[C@]3(C)[C@@H](O)CC[C@@H]23)c2ccc(O)cc21` was 0%; that for `CCCCN(C)C(=O)CCCCCC[C@@H]1C[C@@H]2[C@H](CC[C@]3(C)C(=O)CC[C@@H]23)c2ccc(O)cc21` was 7%.

The subject of the next assay is MCF7. Nature of the assay: Decrease in cell growth of estrogen-starved ER expressing MCF7 cells at 1 uM relative to control after 10 days. Format: functional, cell-based. As to conditions: Homo sapiens. The method in brief:
(§5)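 Cells were moved to medium with insulin (50 ng/mL) and 5% dextran-coated charcoal-treated FBS to remove estrogens, then seeded at 3000 cells/well. After 48 h, inhibitor dilutions in growth medium were added, with medium replaced every 2 days. Cells were grown 10 days in triplicate. Growth was read with the CellTiter 96 AQueous assay and expressed as % of control (100%).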
Take `CCCCN(C)C(=O)CCCCCC[C@@H]1C[C@@H]2[C@H](CC[C@]3(C)C(=O)CC[C@@H]23)c2ccc(O)cc21`: the outcome was Active.

The target in another assay is T1, 17-beta-hydroxysteroid dehydrogenase type 1 (Homo sapiens). Nature of the assay: Inhibition of 17beta-HSD1 overexpressed in homogenated HEK293 cells at 1 uM.
Settings: not given
Format: cell-based. An outline of the steps: as §2
The molecule `CCCCN(C)C(=O)CCCCCC[C@H]1C[C@@H]2[C@H](CC[C@]3(C)[C@@H](O)CC[C@@H]23)c2ccc(O)cc21` gave an inhibition of 17%.
The same measure, in the same setting: the value for `CCCCN(C)C(=O)CCCCCC[C@@H]1C[C@@H]2[C@H](CC[C@]3(C)[C@@H](O)CC[C@@H]23)c2ccc(O)cc21` was 46%; that for `CCCCN(C)C(=O)CCCCCC[C@@H]1C[C@@H]2[C@H](CC[C@]3(C)C(=O)CC[C@@H]23)c2ccc(O)cc21` was 23%.

The target is the same in a further assay. The experiment in a line: Inhibition of 17beta-HSD1 over-expressed in intact HEK293 cells at 10 uM.
Settings: not given
Format: cell-based. An outline of the steps:
as §3
Regarding `CCCCN(C)C(=O)CCCCCC[C@H]1C[C@@H]2[C@H](CC[C@]3(C)[C@@H](O)CC[C@@H]23)c2ccc(O)cc21`, the inhibition is 15%.
`CCCCN(C)C(=O)CCCCCC[C@@H]1C[C@@H]2[C@H](CC[C@]3(C)[C@@H](O)CC[C@@H]23)c2ccc(O)cc21` registered an inhibition of 49%.
Still for that read-out and setting: the value for `CCCCN(C)C(=O)CCCCCC[C@@H]1C[C@@H]2[C@H](CC[C@]3(C)C(=O)CC[C@@H]23)c2ccc(O)cc21` was 31%.

The next assay has the same target. The experiment in a line: Inhibition of 17beta-HSD1 over-expressed in intact HEK293 cells at 1 uM.
Settings: not given
Format: cell-based. The method in brief:
as §3
With `CCCCN(C)C(=O)CCCCCC[C@H]1C[C@@H]2[C@H](CC[C@]3(C)[C@@H](O)CC[C@@H]23)c2ccc(O)cc21`, the inhibition is 11%.
For `CCCCN(C)C(=O)CCCCCC[C@@H]1C[C@@H]2[C@H](CC[C@]3(C)[C@@H](O)CC[C@@H]23)c2ccc(O)cc21`, the inhibition is 21%.
Same read-out and setting: the value for `CCCCN(C)C(=O)CCCCCC[C@@H]1C[C@@H]2[C@H](CC[C@]3(C)C(=O)CC[C@@H]23)c2ccc(O)cc21` was 20%.

A further assay deals with T47D. The experiment in a line: Decrease in cell growth of estrogen-starved ER expressing T47D cells after 10 days relative to control. In kind it is functional, cell-based. As to conditions: Homo sapiens. The method in brief:
as §5
For `CCCCN(C)C(=O)CCCCCC[C@@H]1C[C@@H]2[C@H](CC[C@]3(C)[C@@H](O)CC[C@@H]23)c2ccc(O)cc21`, the outcome was Active.

Another assay deals with T1, 17-beta-hydroxysteroid dehydrogenase type 1 (Homo sapiens). Nature of the assay: Inhibition of 17beta-HSD1 over-expressed in intact T47D cells at 10 uM. Format: cell-based.
Settings: not given
The method in brief:
as §1
Molecule `CCCCN(C)C(=O)CCCCCC[C@H]1C[C@@H]2[C@H](CC[C@]3(C)[C@@H](O)CC[C@@H]23)c2ccc(O)cc21` came in with an inhibition of 74%.
On the same count and under the same terms, next, `CCCCN(C)C(=O)CCCCCC[C@@H]1C[C@@H]2[C@H](CC[C@]3(C)[C@@H](O)CC[C@@H]23)c2ccc(O)cc21`: 95%; `CCCCN(C)C(=O)CCCCCC[C@@H]1C[C@@H]2[C@H](CC[C@]3(C)C(=O)CC[C@@H]23)c2ccc(O)cc21`: 92%.

A further assay concerns the target T3, Very-long-chain 3-oxoacyl-CoA reductase (Homo sapiens) (UniProt Q53GQ0).
T3 sequence (whole entry): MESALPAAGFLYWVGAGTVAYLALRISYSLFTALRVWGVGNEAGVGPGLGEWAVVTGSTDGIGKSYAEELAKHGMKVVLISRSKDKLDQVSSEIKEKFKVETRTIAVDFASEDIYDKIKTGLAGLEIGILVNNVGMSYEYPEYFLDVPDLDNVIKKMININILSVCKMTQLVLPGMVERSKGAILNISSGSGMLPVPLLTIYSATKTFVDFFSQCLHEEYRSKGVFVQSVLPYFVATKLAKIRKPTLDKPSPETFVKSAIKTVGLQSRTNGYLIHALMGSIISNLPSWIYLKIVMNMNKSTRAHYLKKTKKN
The experiment in a line: Inhibition of 17beta-HSD12 over-expressed in intact HEK293 cells at 10 uM. In kind it is cell-based.
Settings: not given
The method in brief: (§6)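 Transfected HEK-293 cells expressing type 12 17β-HSD were plated at 1.5×10^5 cells/well. Inhibitor in ethanol plus [4-14C]-E1 (60 nM) were added in fresh medium for 24 h. E1 to E2 conversion was quantified after steroid extraction. Values are the mean of two experiments in triplicate, SD < ±5%.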
`CCCCN(C)C(=O)CCCCCC[C@H]1C[C@@H]2[C@H](CC[C@]3(C)[C@@H](O)CC[C@@H]23)c2ccc(O)cc21` registered an inhibition of 30%.
On the same count and under the same terms, next, `CCCCN(C)C(=O)CCCCCC[C@@H]1C[C@@H]2[C@H](CC[C@]3(C)[C@@H](O)CC[C@@H]23)c2ccc(O)cc21`: 30%.
The same measure, in the same setting: the value for `CCCCN(C)C(=O)CCCCCC[C@@H]1C[C@@H]2[C@H](CC[C@]3(C)C(=O)CC[C@@H]23)c2ccc(O)cc21` was 40%.

The next assay has as its target T2, 3-keto-steroid reductase/17-beta-hydroxysteroid dehydrogenase 7 (Homo sapiens). The experiment in a line: Inhibition of 17beta-HSD7 over-expressed in intact HEK293 cells at 10 uM. Format: cell-based.
Settings: not given
The method in brief: as §4
Take `CCCCN(C)C(=O)CCCCCC[C@H]1C[C@@H]2[C@H](CC[C@]3(C)[C@@H](O)CC[C@@H]23)c2ccc(O)cc21`: the inhibition came out at 24%.
`CCCCN(C)C(=O)CCCCCC[C@@H]1C[C@@H]2[C@H](CC[C@]3(C)[C@@H](O)CC[C@@H]23)c2ccc(O)cc21`: the inhibition amounted to 27%.
Take `CCCCN(C)C(=O)CCCCCC[C@@H]1C[C@@H]2[C@H](CC[C@]3(C)C(=O)CC[C@@H]23)c2ccc(O)cc21`: the inhibition was 31%.

The target of the next assay is T1, 17-beta-hydroxysteroid dehydrogenase type 1 (Homo sapiens). The experiment in a line: Inhibition of 17beta-HSD1 over-expressed in intact T47D cells at 0.1 uM. Format: cell-based.
Settings: not given
The method in brief:
as §1
In turn, `CCCCN(C)C(=O)CCCCCC[C@H]1C[C@@H]2[C@H](CC[C@]3(C)[C@@H](O)CC[C@@H]23)c2ccc(O)cc21` displayed an inhibition of 9%.
On the same count and under the same terms, next, `CCCCN(C)C(=O)CCCCCC[C@@H]1C[C@@H]2[C@H](CC[C@]3(C)[C@@H](O)CC[C@@H]23)c2ccc(O)cc21`: 29%.
Molecule `CCCCN(C)C(=O)CCCCCC[C@@H]1C[C@@H]2[C@H](CC[C@]3(C)C(=O)CC[C@@H]23)c2ccc(O)cc21` registered an inhibition of 19%.

The next assay addresses T3, Very-long-chain 3-oxoacyl-CoA reductase (Homo sapiens). Nature of the assay: Inhibition of 17beta-HSD12 over-expressed in intact HEK293 cells at 1 uM. Format: cell-based.
Settings: not given
The method in brief:
as §6
For the molecule `CCCCN(C)C(=O)CCCCCC[C@H]1C[C@@H]2[C@H](CC[C@]3(C)[C@@H](O)CC[C@@H]23)c2ccc(O)cc21`, the inhibition was 1%.
Still for that read-out and setting: the value for `CCCCN(C)C(=O)CCCCCC[C@@H]1C[C@@H]2[C@H](CC[C@]3(C)[C@@H](O)CC[C@@H]23)c2ccc(O)cc21` was 1%; that for `CCCCN(C)C(=O)CCCCCC[C@@H]1C[C@@H]2[C@H](CC[C@]3(C)C(=O)CC[C@@H]23)c2ccc(O)cc21` was 0%.
